# The list is not random: actives were taken first. Their share in the collection is about 9.3%.
# DAT uptake mod: human DAT dopamine uptake with cocaine, either direction; Q01959; LLC-PK1 hDAT cells, [14C]-dopamine uptake with cocaine IC80; actives deviate in either direction; B-score at 10 µM; 110,000 tested, 1.3% active;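 active means Z score or B-score, a plate-position-corrected score, falls beyond the plate's 99.7% confidence bounds, in either direction; inactive means both scores lie inside the 99.7% bounds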;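 further: scored against the spread of the other compound wells on the same plate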
# Target sequence (Q01959 whole entry, looked up): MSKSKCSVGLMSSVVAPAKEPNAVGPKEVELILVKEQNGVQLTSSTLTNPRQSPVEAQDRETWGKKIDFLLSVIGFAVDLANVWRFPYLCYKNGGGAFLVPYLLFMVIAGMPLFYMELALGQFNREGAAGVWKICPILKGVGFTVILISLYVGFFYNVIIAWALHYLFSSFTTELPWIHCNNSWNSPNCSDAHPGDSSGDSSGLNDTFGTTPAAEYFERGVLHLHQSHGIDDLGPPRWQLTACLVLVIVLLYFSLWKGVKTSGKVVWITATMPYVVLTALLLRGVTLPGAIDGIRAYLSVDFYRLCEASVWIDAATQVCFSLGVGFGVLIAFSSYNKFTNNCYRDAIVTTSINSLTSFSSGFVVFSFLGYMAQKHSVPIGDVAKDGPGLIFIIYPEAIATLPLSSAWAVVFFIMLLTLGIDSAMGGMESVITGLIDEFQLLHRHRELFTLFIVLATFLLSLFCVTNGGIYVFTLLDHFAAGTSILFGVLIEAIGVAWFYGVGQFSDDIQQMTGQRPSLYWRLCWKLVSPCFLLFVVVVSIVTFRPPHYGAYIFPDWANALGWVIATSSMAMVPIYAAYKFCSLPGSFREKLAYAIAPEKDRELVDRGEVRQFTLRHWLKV
# Ecoli tolC: growth inhibitors of E. coli BW25113 tolC mutant; OD615; AID 573; growth inhibition, % at 10 µM (by protocol); 65,000 tested, 2.2% active;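 active means growth inhibition at or above a cutoff equal to the mean over every tested compound plus 3 SD, cut at about 60% in these data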;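 further: growth measured after 20 h incubation at 37 °C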
#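 Test system – E. coli BW25113 ΔtolC::kan, tolC deletion mutant strain · Detection – OD at 615 nm · Buffer or medium – LB with kanamycin 50 µg/mL · Times – 20 h compound exposure of bacteria at 37 °C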
# PostGolgi yeast: growth inhibition of a yeast mutant, post-Golgi transport screen; post-Golgi transport phenotypic cell assay; inhibition, % at 10 µM; 98,000 tested, 0.9% active;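 further: yeast cells grown in 1536-well plates; yeast grown about 18 h at 30C before absorbance read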
# PostGolgi ctrl: yeast control strain growth, post-Golgi counter-screen. inhibition, % at 10 µM. efflux-deficient yeast background strain, growth absorbance A615, 16 h. 98,000 tested, 5% active
# E coli WT exp: blocks growth of wild type E. coli BW25113; OD600 absorbance; growth inhibition, % at 100 µM; 98,000 tested, 0.15% active; AID 710;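 active means growth inhibition above about 50% at one test dose, limit read from the data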;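 further: growth measured after 20 h incubation at 37 °C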
# D1 allo mod: allosteric modulators of human D1 dopamine receptor; B-score at 10 µM; HEK293 D1, CRE-luciferase, dopamine EC30 potentiation; actives deviate in either direction; 58,000 tested, 5.9% active; AID 641;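 active means luminescence count or its row- and column-corrected plate score outside the 99.7% band of the plate's sample wells, on either side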
# Active calls of the source: *; . = not tested or not shown. Unless noted, no stated cut-off is given here; in the data, active means inhibition above about 30%; inactive means the rest.
SMILES,DAT uptake mod,Ecoli tolC,PostGolgi yeast,PostGolgi ctrl,E coli WT exp,D1 allo mod
O=C(Nc1ccc(F)cc1F)c1cc2ncc(Br)cn2n1,-0.85,2,-8,14,-14,0.0047
CC(=O)c1ccc(N2CCN(C(=O)c3ccco3)CC2)c(F)c1,2.3,-5,-18,5,6,-0.19
C/C(=N\O)c1ccc2c3ccccc3n(C)c2c1,-0.72,16,-4,31*,1,-0.35
O=C1C(C=NCc2cccnc2)=C(O)c2ccccc21,-0.27,-7,-8,40*,2,-2.8
Cc1cnn(-c2ccc3nnc(-c4ccc(Br)cc4)n3n2)c1,0.79,-12,14,6,2,0.79
CC(=O)OCc1c(F)c(F)c(-n2nc(C)cc2C)c(F)c1F,0.66,-15,1,16,-7,-0.98
Cc1cccc(Oc2ncc(-c3ccc(Cl)cc3)cn2)c1C,0.14,.,-5,36*,-5,.
O=S(=O)(c1ccc2c(c1)OCCO2)N1CCN(Cc2ccc3c(c2)OCO3)CC1,0.4,6,0,31*,-8,-0.3
CCc1cc(C(=O)Cc2nc3ccccc3[nH]2)c(O)cc1O,-0.055,13,-1,0,16,-0.011
COc1ccc(Cl)cc1NC(=O)CN1CCC(n2nnc3ccccc32)CC1,0.24,1,7,19,-10,.
C=CCNc1nc2c(c(=O)n(C)c(=O)n2C)n1CC(=C)C,0.03,7,.,.,.,-0.015
c1nnc(NC2=NCCC2)s1,0.17,.,-3,-2,7,.
Cc1ccc2[nH]c(=O)c(CN(CC3CCCO3)S(=O)(=O)c3c(C)ccc4nsnc34)cc2c1 (stereo not drawn),-1.2,9,1,32*,-1,-0.063
COc1ccc(S(=O)(=O)Nc2cc3c(C(C)=O)c(C)oc3c3ccccc23)cc1,-0.21,.,4,65*,6,.
CC(C)Cn1c2nc3ccccc3nc2c2c(=O)n(CCN3CCOCC3)cnc21,0.49,9,9,15,1,4.8*
O/N=C(\c1ccc(Cl)cc1)c1cc2ccccc2o1,.,98*,15,34*,-3,.
CCn1c2ccccc2c2cc(/C(C)=N/O)ccc21,.,.,4,65*,9,.
Cc1ccc(-c2nc(SCC(N)=O)c(C#N)c3c2CCCC3)cc1,0.59,.,7,44*,-8,.
O=C(NCCCn1ccnc1)C1c2ccccc2Oc2ccccc21,-0.21,-28,2,12,-4,-2.5*
Cn1cc(-c2nc3ccccc3[nH]2)c2ccccc21,1,38,0,9,28,-4.1*
O=C1N=C(N2CCOCC2)SC1=C1CCCCC1,0.37,8,0,1,-4,0.55
Cn1c(=O)n(CCc2ccccc2)c(=O)c2c1nc1n2CCCN1Cc1ccccc1,-0.26,26,5,13,-16,-1.2
COc1ccc(S(=O)(=O)Nc2ccc(S(=O)(=O)Nc3nc(C)cc(C)n3)cc2)cc1OC,0.69,-6,5,32*,-13,0.28
CCOC(=O)C1CCCN(c2ncnc3c2cnn3-c2cccc(C)c2)C1 (stereo not drawn),0.64,47,5,19,0,.
CC(=O)c1ccccc1OCC(O)CN1CCN(C(c2ccccc2)c2ccccc2)CC1 (stereo not drawn),1.5,74*,13,10,-3,.
SMILES,DAT uptake mod,Ecoli tolC,PostGolgi yeast,PostGolgi ctrl,E coli WT exp,D1 allo mod
CCCn1c(=O)c2ccccc2n2c(SCC(=O)c3ccc(F)cc3)nnc12,.,-5,.,.,.,-0.03
CCc1c(C(=O)Nc2ccc(OC)cc2)[nH]c(C)c1C(C)=O,-0.67,25,-1,-2,2,.
CCc1nc(N2CCCC(C)C2)c2oc3ccccc3c2n1 (stereo not drawn),0.45,100*,10,47*,10,1.9
CN(C)S(=O)(=O)Oc1ccsc1C(=O)Nc1ccc(Cl)c(Cl)c1,-0.89,.,-3,45*,-11,.
FC(F)(F)c1cc(-c2ccc(Cl)cc2)nc(NCc2cccnc2)n1,-0.065,.,6,8,0,.
CCOc1cc(S(=O)(=O)N2CCN(c3ccc(F)cc3)CC2)c(OCC)cc1-n1cnnn1,-0.75,-3,3,82*,-1,-0.17
COc1ccc(-c2cc(-c3c(O)c(OC)c4occc4c3OC)[nH]n2)cc1,0.0094,.,16,56*,11,.
C(=N\c1nc2ccccc2[nH]1)/c1cccs1,-0.31,-12,-10,8,7,-0.1
Cc1ccc(Nc2nc(N3CCOCC3)c3ccccc3n2)cc1,1.6,34,-2,11,5,-5.8*
CC1CCCC(n2c(=S)[nH]c3ccccc3c2=O)C1C (stereo not drawn),-0.85,.,20,25,-8,.
Cn1nc(-c2ccc(Cl)cc2)c2cc(C(=O)N3CCN(c4ccccc4)CC3)sc21,-0.01,23,-4,7,-8,-0.2
O=C(Cc1ccc(F)cc1)c1ccc(O)cc1O,0.019,.,-3,12,18,.
CCCC(=O)Nc1ccc2oc(-c3ccncc3)nc2c1,0.51,-6,15,13,-5,-0.015
CCCCOc1cccc(C(=O)Nc2ccc(N3CCN(CC)CC3)cc2)c1,0.66,12,3,17,0,-3.6*
O=C(CN1CCN(c2cccc(C(F)(F)F)c2)CC1)Nc1cccc(C(F)(F)F)c1,-0.84,.,-2,35*,-3,.
Cc1cccc(N2CCN(C(=O)CCCSc3nc4ccccc4[nH]3)CC2)c1C,1.9,.,10,39*,-10,.
Fc1ccc(Sc2nc(-c3ccccc3)nnc2C(F)(F)F)cc1,-0.39,.,16,72*,4,.
CCN(CC)S(=O)(=O)c1cc(C(=O)NC2CCCCC2)ccc1C,0.53,-3,1,1,4,-1.4
O=S(=O)(Nc1nc2ccccc2s1)c1ccc(Cl)s1,-3.6*,.,8,31*,9,.
CCCOc1ccc(S(=O)(=O)n2cc(Br)c(=O)[nH]c2=O)cc1,-1.2,28,6,42*,7,.
O=C(NCC1COc2ccccc2O1)c1ccc(NC(=O)c2ccco2)cc1 (stereo not drawn),0.45,19,3,17,-14,0.054
OC(CN1CCN(c2ccccn2)CC1)Cn1c2ccccc2c2ccccc21 (stereo not drawn),0.8,7,3,9,-2,-2.7*
CC(=O)Nc1ccc(OCC(O)Cn2nc(C)c(Br)c2C)cc1 (stereo not drawn),-0.072,.,.,.,.,.
